In ChEMBL document CHEMBL4033702, “Challenges in the development of an M4 PAM preclinical candidate: The discovery, SAR, and in vivo characterization of a series of 3-aminoazetidine-derived amides” (Bioorg Med Chem Lett, 2017):
pEC50, pIC50: −log10 of the molar value. “And” between values parts separate entries of the source, which are not always exact repeats. Identical values can stand only once.

Tests used:
[1] = target: T1, Muscarinic acetylcholine receptor M4 (Homo sapiens) (UniProt P08173); experiment: Positive allosteric modulation of human M4 receptor expressed in CHO cells co-expressing Gqi5 assessed as increase in acetylcholine-induced calcium mobilization relative to acetylcholine; assay type: functional, cell-based
T1 sequence (whole entry): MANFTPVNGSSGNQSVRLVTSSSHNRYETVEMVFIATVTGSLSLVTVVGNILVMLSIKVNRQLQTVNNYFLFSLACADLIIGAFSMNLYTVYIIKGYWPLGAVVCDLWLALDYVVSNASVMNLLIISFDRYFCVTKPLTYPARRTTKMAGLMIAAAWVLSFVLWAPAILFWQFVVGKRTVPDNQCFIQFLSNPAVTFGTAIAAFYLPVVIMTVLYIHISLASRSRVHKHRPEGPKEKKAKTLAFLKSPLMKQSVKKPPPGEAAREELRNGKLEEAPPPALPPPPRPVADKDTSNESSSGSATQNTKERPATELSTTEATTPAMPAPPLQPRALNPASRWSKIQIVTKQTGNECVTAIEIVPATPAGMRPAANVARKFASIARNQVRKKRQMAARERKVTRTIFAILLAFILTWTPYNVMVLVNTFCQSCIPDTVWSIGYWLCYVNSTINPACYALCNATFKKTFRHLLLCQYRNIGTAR
Procedure, shortened: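 Calcium mobilization in CHO cells stably co-expressing hM4 and Gqi5, tested in the presence of a fixed EC20 concentration of acetylcholine. Values are means of three independent experiments, each run in triplicate.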

[2] = target: T2, Muscarinic acetylcholine receptor M4 (Homo sapiens, UniProt P08173); experiment: Positive allosteric modulation of human M4 receptor expressed in CHO cells co-expressing Gqi5 assessed as increase in acetylcholine-induced calcium mobilization
T2 sequence (P08173 whole entry): T1 sequence (whole entry)

MDR1 = experiment: Efflux ratio of permeability in MDCK2-MDR1 cells; assay type: ADME, cell-based, Canis lupus familiaris; settings: dog, MDCK-MDR1
[3] = target: T3, Muscarinic acetylcholine receptor M2 (Homo sapiens, UniProt P08172); experiment: Activity at human M2 receptor assessed as increase in acetylcholine-induced calcium mobilization; assay type: functional
T3 sequence (P08172 whole entry): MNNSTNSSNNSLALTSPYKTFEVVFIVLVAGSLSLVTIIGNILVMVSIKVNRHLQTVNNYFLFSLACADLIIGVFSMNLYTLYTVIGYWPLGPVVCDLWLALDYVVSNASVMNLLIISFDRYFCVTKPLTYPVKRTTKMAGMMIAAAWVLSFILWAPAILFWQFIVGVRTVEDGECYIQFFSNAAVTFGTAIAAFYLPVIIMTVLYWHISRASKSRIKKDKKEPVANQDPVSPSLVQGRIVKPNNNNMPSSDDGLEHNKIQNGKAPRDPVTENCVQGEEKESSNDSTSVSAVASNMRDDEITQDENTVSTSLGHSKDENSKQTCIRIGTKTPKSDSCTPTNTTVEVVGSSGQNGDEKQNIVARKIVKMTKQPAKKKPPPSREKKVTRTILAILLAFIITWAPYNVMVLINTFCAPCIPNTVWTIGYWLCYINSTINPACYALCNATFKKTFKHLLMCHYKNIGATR

[4] = Brain to plasma permeability coefficient, Kp of the compound in Sprague-Dawley rat administered as iv cassette dose measured at 0.25 hrs post dose; assay type: ADME, organism-based; settings: for Kp: brain, 0.25 h; for Kp at 0.25 h: Sprague-Dawley, brain and plasma
[5] = Clearance in Sprague-Dawley rat; assay type: ADME; settings: in vivo
Procedure, shortened: (§1)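 IV and PO pharmacokinetics in male Sprague-Dawley rats, n = 1–3. The oral dose was a 2–3 mg/kg solution. Plasma clearance, Vss and oral bioavailability were determined.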

[6] = Ratio of unbound brain to plasma concentration in Sprague-Dawley rat administered as iv cassette dose measured at 0.25 hrs post dose; assay type: ADME, organism-based
Rattus norvegicus [7] = experiment: Reversal of amphetamine-induced hyperlocomotion in Sprague-Dawley rat at 30 mg/kg, po pretreated 30 mins post habituation in the chamber followed by amphetamine injection after 30 mins measured after 60 mins; assay type: functional
Procedure, shortened: (§2)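 Male Sprague-Dawley rats, n = 6–24 per dose group, were habituated in the chamber for 30 min. The compound or vehicle (10% tween-80 in water, v/v) was then given orally. Amphetamine 0.75 mg/kg was injected subcutaneously 30 min later. Total ambulations over t = 60–120 min gave % reversal of AHL, reported as mean ± SEM.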

Rattus norvegicus [8] = experiment: Reversal of amphetamine-induced hyperlocomotion in Sprague-Dawley rat at 56.6 mg/kg, po pretreated 30 mins post habituation in the chamber followed by amphetamine injection after 30 mins measured after 60 mins; assay type: functional; settings: in the assay text read “1 mg/kg” for “56.6 mg/kg”; procedure, shortened: as §2
Cytochrome P450 2C9 = Cytochrome P450 2C9 (Homo sapiens, UniProt P11712); experiment: Inhibition of CYP2C9 (unknown origin); assay type: ADME
Sequence of Cytochrome P450 2C9 (P11712 whole entry): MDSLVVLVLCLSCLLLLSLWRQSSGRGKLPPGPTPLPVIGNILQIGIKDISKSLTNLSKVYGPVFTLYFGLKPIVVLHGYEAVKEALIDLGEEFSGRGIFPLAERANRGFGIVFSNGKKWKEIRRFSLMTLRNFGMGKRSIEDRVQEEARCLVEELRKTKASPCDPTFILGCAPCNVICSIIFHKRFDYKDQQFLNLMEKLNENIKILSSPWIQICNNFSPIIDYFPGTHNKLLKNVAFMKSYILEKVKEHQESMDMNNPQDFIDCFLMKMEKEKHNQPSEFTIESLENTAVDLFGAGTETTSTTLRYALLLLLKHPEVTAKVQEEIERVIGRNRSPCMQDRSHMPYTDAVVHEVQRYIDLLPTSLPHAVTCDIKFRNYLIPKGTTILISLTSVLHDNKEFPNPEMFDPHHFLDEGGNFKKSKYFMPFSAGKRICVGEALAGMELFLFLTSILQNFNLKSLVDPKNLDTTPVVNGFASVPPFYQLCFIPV

[9] = Volume of distribution at steady state in Sprague-Dawley rat; assay type: ADME; settings: in vivo, read-out: Vdss; procedure, shortened: as §1
Rattus norvegicus [10] = experiment: Reversal of amphetamine-induced hyperlocomotion in Sprague-Dawley rat at 3 mg/kg, po pretreated 30 mins post habituation in the chamber followed by amphetamine injection after 30 mins measured after 60 mins; assay type: functional; procedure, shortened: as §2
[11] = Elimination half-life in Sprague-Dawley rat; assay type: ADME; settings: in vivo, read-out: beta t1/2 (converted)
Rattus norvegicus [12] = experiment: Reversal of amphetamine-induced hyperlocomotion in Sprague-Dawley rat at 10 mg/kg, po pretreated 30 mins post habituation in the chamber followed by amphetamine injection after 30 mins measured after 60 mins; assay type: functional; procedure, shortened: as §2
Cytochrome P450 3A4 = Cytochrome P450 3A4 (Homo sapiens, UniProt P08684); experiment: Inhibition of CYP3A4 (unknown origin); assay type: ADME
Sequence of Cytochrome P450 3A4 (P08684 whole entry): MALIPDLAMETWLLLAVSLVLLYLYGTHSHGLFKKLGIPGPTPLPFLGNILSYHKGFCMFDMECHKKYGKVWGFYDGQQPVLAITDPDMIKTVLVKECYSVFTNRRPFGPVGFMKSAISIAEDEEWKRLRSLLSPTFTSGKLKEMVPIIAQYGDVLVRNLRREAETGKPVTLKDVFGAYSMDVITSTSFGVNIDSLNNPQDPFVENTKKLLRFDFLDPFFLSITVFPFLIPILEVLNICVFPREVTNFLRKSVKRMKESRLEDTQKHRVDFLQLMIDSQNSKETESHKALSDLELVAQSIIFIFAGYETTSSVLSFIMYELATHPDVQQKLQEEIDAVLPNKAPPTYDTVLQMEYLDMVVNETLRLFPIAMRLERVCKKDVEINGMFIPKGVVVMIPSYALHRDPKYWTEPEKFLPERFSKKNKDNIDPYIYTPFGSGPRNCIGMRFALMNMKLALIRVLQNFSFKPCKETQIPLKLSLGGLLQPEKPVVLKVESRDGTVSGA

[13] = target: T4, Muscarinic acetylcholine receptor M2 (Homo sapiens) (UniProt P08172); experiment: Activity at human M2 receptor assessed as increase in acetylcholine-induced calcium mobilization relative to acetylcholine; assay type: functional
T4 sequence (whole entry): T3 sequence (P08172 whole entry)

Cytochrome P450 1A2 = target: T5, Cytochrome P450 1A2 (Homo sapiens, UniProt P05177); experiment: Inhibition of CYP1A2 (unknown origin); assay type: ADME
T5 sequence (P05177 whole entry): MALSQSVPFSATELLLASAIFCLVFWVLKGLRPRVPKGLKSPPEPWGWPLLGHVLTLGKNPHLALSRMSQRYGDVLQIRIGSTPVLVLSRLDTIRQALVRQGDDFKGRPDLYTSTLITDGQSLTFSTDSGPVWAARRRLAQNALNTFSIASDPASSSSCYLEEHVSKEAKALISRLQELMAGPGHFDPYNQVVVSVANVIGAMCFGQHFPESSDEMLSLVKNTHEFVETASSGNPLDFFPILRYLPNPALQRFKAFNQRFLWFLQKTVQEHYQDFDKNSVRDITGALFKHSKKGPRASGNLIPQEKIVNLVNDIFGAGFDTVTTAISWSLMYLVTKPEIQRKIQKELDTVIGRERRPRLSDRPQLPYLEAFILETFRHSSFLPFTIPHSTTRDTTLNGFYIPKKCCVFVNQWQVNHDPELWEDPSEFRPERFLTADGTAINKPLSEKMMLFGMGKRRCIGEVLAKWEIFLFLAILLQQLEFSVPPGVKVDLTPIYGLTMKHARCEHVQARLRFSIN

Cytochrome P450 2D6 = Cytochrome P450 2D6 (Homo sapiens, UniProt P10635); experiment: Inhibition of CYP2D6 (unknown origin); assay type: ADME
Sequence of Cytochrome P450 2D6 (P10635 whole entry): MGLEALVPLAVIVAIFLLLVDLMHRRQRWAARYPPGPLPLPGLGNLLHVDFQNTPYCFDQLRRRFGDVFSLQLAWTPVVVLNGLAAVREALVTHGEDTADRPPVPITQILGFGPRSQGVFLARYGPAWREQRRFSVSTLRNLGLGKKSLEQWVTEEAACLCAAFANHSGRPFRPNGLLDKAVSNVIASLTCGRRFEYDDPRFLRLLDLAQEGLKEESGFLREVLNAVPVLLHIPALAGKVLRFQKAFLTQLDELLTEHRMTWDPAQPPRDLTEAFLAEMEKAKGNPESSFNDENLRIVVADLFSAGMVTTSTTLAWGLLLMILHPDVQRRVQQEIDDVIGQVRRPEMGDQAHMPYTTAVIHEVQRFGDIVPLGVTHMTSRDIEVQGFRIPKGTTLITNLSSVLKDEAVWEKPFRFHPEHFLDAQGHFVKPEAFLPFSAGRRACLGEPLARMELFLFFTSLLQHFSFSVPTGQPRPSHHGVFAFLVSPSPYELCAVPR

Rattus norvegicus [14] = species on record: Rattus norvegicus; experiment: Drug metabolism in Sprague-Dawley rat assessed as aldehyde oxidase-mediated metabolism at alpha to 4-pryidyl nitrogen; assay type: ADME

Structure (SMILES)	%max [1] [%]	pEC50 [2]	other results
COc1ccc(N2CC(NC(=O)c3sc4nnc(C)c(C)c4c3N)C2)cc1	81	5.89	
Cc1nnc2sc(C(=O)NC3CN(c4cc(F)nc(F)c4)C3)c(N)c2c1C	84	7.96	
Cc1nnc2sc(C(=O)NC3CN(C(=O)c4ccncc4)C3)c(N)c2c1C	85	6.75	efflux ratio (MDR1): 96; pEC50 [3]: < 5.00; Kp [4]: 0.03; clearance [5]: 3.1 mL/min/kg; K(p,uu,brain) [6]: 0.37
Cc1cccc(OC(=O)N2CC(NC(=O)c3sc4nnc(C)c(C)c4c3N)C2)c1	85	7.17	
Cc1nnc2sc(C(=O)NC3CN(c4cncc(F)c4)C3)c(N)c2c1C	90	7.80	
Cc1nnc2sc(C(=O)NC3CN(c4ccc(F)cc4F)C3)c(N)c2c1C	94	7.43	
Cc1nnc2sc(C(=O)NC3CN(c4ccncn4)C3)c(N)c2c1C	83	7.42	Kp at 0.25 h [4]: < 0.05
Cc1nnc2sc(C(=O)NC3CN(C(=O)OCc4ccccc4)C3)c(N)c2c1C	81	7.52	
Cc1nnc2sc(C(=O)NC3CN(c4ccc(S(=O)(=O)C(F)F)cc4)C3)c(N)c2c1C	75	6.49	
Cc1nnc2sc(C(=O)NC3CN(c4ccc(C(F)(F)F)nc4)C3)c(N)c2c1C	75	7.12	efflux ratio (MDR1): 8.5; Activity (Rattus norvegicus [7]): 55 - 56%; Activity (Rattus norvegicus [8]): 44%; pIC50 (Cytochrome P450 2C9): < 4.52; pEC50 [3]: 6.02; Vd [9]: 0.89 L/kg; Activity (Rattus norvegicus [10]): 48%; half-life [11]: 1.3 h; Kp [4]: 0.12; Activity (Rattus norvegicus [12]): 55%; pIC50 (Cytochrome P450 3A4): < 4.52; %max [13]: 43%; clearance [5]: 8.8 mL/min/kg; pIC50 (Cytochrome P450 1A2): < 4.52; K(p,uu,brain) [6]: 0.33; pIC50 (Cytochrome P450 2D6): < 4.52
Cc1nnc2sc(C(=O)NC3CN(C(=O)Oc4ccccc4)C3)c(N)c2c1C	96	7.64	pEC50 [3]: 5.58; half-life [11]: < 0.5 h
Cc1nnc2sc(C(=O)NC3CN(c4nc5ccccc5o4)C3)c(N)c2c1C	89	6.38	
Cc1nnc2sc(C(=O)NC3CN(c4ccc(F)c(F)c4)C3)c(N)c2c1C	84	7.54 and 7.52	clearance [5]: 4.4 mL/min/kg
Cc1nnc2sc(C(=O)NC3CN(c4ccc(S(=O)(=O)C(F)(F)F)cc4)C3)c(N)c2c1C	86	6.03	
Cc1nnc2sc(C(=O)NCc3ccc(S(=O)(=O)C(F)(F)F)cc3)c(N)c2c1C			Activity (Rattus norvegicus [12]): 62%
Cc1nnc2sc(C(=O)NC3CN(c4ccccn4)C3)c(N)c2c1C	81	6.91	
Cc1nnc2sc(C(=O)NC3CN(c4ccc(F)cc4)C3)c(N)c2c1C	77	6.55	

Structure (SMILES)	%max [1] [%]	pEC50 [2]	other results
COc1cc(N2CC(NC(=O)c3sc4nnc(C)c(C)c4c3N)C2)ccn1	86	7.29	Drug metabolism (Rattus norvegicus [14]): Metabolite_Detected
Cc1nnc2sc(C(=O)NC3CN(C(=O)c4ccccn4)C3)c(N)c2c1C	91	6.25	
Cc1nnc2sc(C(=O)NC3CN(c4cncnc4)C3)c(N)c2c1C	89	7.39 and 7.41	Kp at 0.25 h [4]: < 0.05
Cc1nnc2sc(C(=O)NC3CN(S(=O)(=O)c4ccccc4)C3)c(N)c2c1C	70	6.57 and 6.58	
Cc1nnc2sc(C(=O)NC3CN(c4ccccc4)C3)c(N)c2c1C	85	7.60	pEC50 [3]: 5.75; Kp [4]: 0.57; %max [13]: 58%; clearance [5]: 45 mL/min/kg; K(p,uu,brain) [6]: 0.73
Cc1nnc2sc(C(=O)NC3CN(C(=O)Nc4ccccc4)C3)c(N)c2c1C	89	6.66	
Cc1nnc2sc(C(=O)NC3CN(c4cccnc4)C3)c(N)c2c1C	96	7.47 and 7.48	Kp at 0.25 h [4]: < 0.05
COc1cncc(N2CC(NC(=O)c3sc4nnc(C)c(C)c4c3N)C2)c1	88	7.77	Kp [4]: < 0.05
Cc1nnc2sc(C(=O)NC3CN(c4ccccc4F)C3)c(N)c2c1C	82	7.55	
Cc1nnc2sc(C(=O)NC3CN(c4ccncc4Cl)C3)c(N)c2c1C	86	8.10	Drug metabolism (Rattus norvegicus [14]): Metabolite_Detected
Cc1nnc2sc(C(=O)NC3CN(C(=O)c4ccccc4)C3)c(N)c2c1C	85	6.11	
COc1cccc(N2CC(NC(=O)c3sc4nnc(C)c(C)c4c3N)C2)c1	77	6.85 and 6.88	
Cc1nnc2sc(C(=O)NC3CN(c4nc5ccccc5s4)C3)c(N)c2c1C	87	6.36	
Cc1nnc2sc(C(=O)NC3CN(c4nc5cccnc5s4)C3)c(N)c2c1C	81	6.97	pEC50 [3]: 6.66; Kp [4]: 0.17; Activity (Rattus norvegicus [12]): 16%; K(p,uu,brain) [6]: 1.3
Cc1nnc2sc(C(=O)NC3CN(c4ccnc(Cl)c4)C3)c(N)c2c1C	87	6.73	
Cc1nnc2sc(C(=O)NC3CN(c4cccnc4F)C3)c(N)c2c1C	82	7.54	
Cc1nnc2sc(C(=O)NC3CN(c4cnccn4)C3)c(N)c2c1C	80	7.11 and 7.13	Kp at 0.25 h [4]: < 0.05
